Data published in ChEMBL document CHEMBL5678802, “Small-molecule p21-activated kinase inhibitor PF-3758309 is a potent inhibitor of oncogenic signaling and tumor growth” (Proc Natl Acad Sci U S A, 2010).
Active and inactive are the calls of the source. The rule behind the calls is not given here.

Experiments:
[1] = test system: NCI-H526; assay: Antiproliferative activity against human NCI-H526 cells assessed as inhibition of cell proliferation incubated for 3 days by CellTiter-Glo Luminescent Cell Viability Assay; assay type: functional, cell-based; conditions: NCI-H526, 72 h
In short: (§1)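 Cells of each line were plated in 384-well plates on day 1 and exposed to compound from day 2 for 3 days. On day 5 all medium was aspirated. Viable cell number was read by CellTiter-Glo luminescence, which quantifies cellular ATP.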

[2] = test system: NCI-H82; assay: Antiproliferative activity against human NCI-H82 cells assessed as inhibition of cell proliferation incubated for 3 days by CellTiter-Glo Luminescent Cell Viability Assay; assay type: functional, cell-based; conditions: NCI-H82, 72 h; in short: as §1
[3] = test system: SK-MES-1; assay: Antiproliferative activity against human SK-MES-1 cells assessed as inhibition of cell proliferation incubated for 3 days by CellTiter-Glo Luminescent Cell Viability Assay; assay type: functional, cell-based; conditions: SK-MES-1, 72 h; in short: as §1
[4] = test system: NCI-H1734; assay: Antiproliferative activity against human NCI-H1734 cells assessed as inhibition of cell proliferation incubated for 3 days by CellTiter-Glo Luminescent Cell Viability Assay; assay type: functional, cell-based; conditions: NCI-H1734, 72 h; in short: as §1
[5] = test system: NCI-H1838; assay: Antiproliferative activity against human NCI-H1838 cells assessed as inhibition of cell proliferation incubated for 3 days by CellTiter-Glo Luminescent Cell Viability Assay; assay type: functional, cell-based; conditions: NCI-H1838, 72 h; in short: as §1
[6] = test system: NCI-H1395; assay: Antiproliferative activity against human NCI-H1395 cells assessed as inhibition of cell proliferation incubated for 3 days by CellTiter-Glo Luminescent Cell Viability Assay; assay type: functional, cell-based; conditions: NCI-H1395, 72 h
In short: (§2)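 Cancer cell lines seeded in 384-well plates on day 1; compound added on day 2 and left for 3 days. On day 5 all medium was aspirated, and viable cells were quantified by CellTiter-Glo luminescence, which measures cellular ATP. Dose-dependent effects on proliferation were determined.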

[7] = test system: PANC-03-27; assay: Antiproliferative activity against human PANC-03-27 cells assessed as inhibition of cell proliferation incubated for 3 days by CellTiter-Glo Luminescent Cell Viability Assay; assay type: functional, cell-based; conditions: PANC-03-27, 72 h; in short: as §1
[8] = test system: Capan-2; assay: Antiproliferative activity against human Capan-2 cells assessed as inhibition of cell proliferation incubated for 3 days by CellTiter-Glo Luminescent Cell Viability Assay; assay type: functional, cell-based; conditions: Capan-2, 72 h; in short: as §2
[9] = test system: HPAC; assay: Antiproliferative activity against human HPAC cells assessed as inhibition of cell proliferation incubated for 3 days by CellTiter-Glo Luminescent Cell Viability Assay; assay type: functional, cell-based; conditions: 72 h; in short: as §2
[10] = test system: Panc 02.03; assay: Antiproliferative activity against human Panc 02.03 cells assessed as inhibition of cell proliferation incubated for 3 days by CellTiter-Glo Luminescent Cell Viability Assay; assay type: functional, cell-based; conditions: Panc 02.03, 72 h; in short: as §1
[11] = test system: HCC1395; assay: Antiproliferative activity against human HCC1395 cells assessed as inhibition of cell proliferation incubated for 3 days by CellTiter-Glo Luminescent Cell Viability Assay; assay type: functional, cell-based; conditions: HCC1395, 72 h; in short: as §2
[12] = test system: CAMA-1; assay: Antiproliferative activity against human CAMA-1 cells assessed as inhibition of cell proliferation incubated for 3 days by CellTiter-Glo Luminescent Cell Viability Assay; assay type: functional, cell-based; conditions: CAMA-1, 72 h; in short: as §2
[13] = test system: MCF7; assay: Antiproliferative activity against human MCF7 cells assessed as inhibition of cell proliferation incubated for 3 days by CellTiter-Glo Luminescent Cell Viability Assay; assay type: functional, cell-based; conditions: MCF7, 72 h; in short: as §2
[14] = molecular target: AMP-activated protein kinase (AMPK) alpha-1/beta-1/gamma-1 (Homo sapiens) (UniProt P54619+Q9Y478+Q13131); assay: Inhibition of human AMPK alpha1/beta1/gamma1 in presence of ATP relative to control; assay type: protein-complex assay; conditions: concentration not given here
AMP-activated protein kinase (AMPK) alpha-1/beta-1/gamma-1 (Homo sapiens), sequence (P54619 whole entry): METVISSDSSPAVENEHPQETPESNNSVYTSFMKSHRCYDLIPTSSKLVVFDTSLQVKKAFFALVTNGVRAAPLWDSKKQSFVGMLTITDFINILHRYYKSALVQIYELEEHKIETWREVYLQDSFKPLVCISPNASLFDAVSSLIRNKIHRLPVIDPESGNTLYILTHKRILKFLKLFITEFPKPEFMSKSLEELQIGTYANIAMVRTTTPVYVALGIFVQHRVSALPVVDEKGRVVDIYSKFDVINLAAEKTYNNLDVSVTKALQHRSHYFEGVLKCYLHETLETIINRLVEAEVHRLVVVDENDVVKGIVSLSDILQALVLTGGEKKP
AMP-activated protein kinase (AMPK) alpha-1/beta-1/gamma-1 (Homo sapiens), sequence (Q13131 whole entry partner): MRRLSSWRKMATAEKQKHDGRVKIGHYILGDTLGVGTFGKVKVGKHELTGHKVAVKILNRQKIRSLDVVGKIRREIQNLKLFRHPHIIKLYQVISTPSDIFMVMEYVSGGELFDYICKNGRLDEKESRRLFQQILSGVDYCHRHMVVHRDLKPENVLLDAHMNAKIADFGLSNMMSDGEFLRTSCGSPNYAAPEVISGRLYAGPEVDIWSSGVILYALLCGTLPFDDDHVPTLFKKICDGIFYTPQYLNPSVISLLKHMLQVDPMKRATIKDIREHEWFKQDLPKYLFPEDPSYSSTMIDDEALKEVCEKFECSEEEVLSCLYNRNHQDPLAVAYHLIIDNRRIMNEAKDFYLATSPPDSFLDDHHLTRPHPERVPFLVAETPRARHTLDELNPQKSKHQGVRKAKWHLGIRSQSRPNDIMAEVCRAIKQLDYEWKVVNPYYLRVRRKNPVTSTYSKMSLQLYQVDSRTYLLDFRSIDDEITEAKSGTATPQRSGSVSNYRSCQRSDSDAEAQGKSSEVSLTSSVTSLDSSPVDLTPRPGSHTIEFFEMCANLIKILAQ
AMP-activated protein kinase (AMPK) alpha-1/beta-1/gamma-1 (Homo sapiens), sequence (Q9Y478 2-270 partner limits assumed): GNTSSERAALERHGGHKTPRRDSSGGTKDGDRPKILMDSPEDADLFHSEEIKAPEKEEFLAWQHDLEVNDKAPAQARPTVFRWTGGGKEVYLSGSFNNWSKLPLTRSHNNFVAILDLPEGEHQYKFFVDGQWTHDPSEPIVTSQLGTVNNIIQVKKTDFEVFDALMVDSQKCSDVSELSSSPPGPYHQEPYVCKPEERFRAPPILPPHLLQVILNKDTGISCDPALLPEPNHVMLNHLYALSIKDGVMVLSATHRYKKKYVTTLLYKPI

[15] = molecular target: Ribosomal protein S6 kinase alpha-1 (Homo sapiens, UniProt Q15418); assay: Inhibition of human RSK1 in presence of ATP relative to control; conditions: concentration not given here
[16] = molecular target: Protein kinase C theta type (Homo sapiens, UniProt Q04759); assay: Inhibition of human PKCtheta in presence of ATP relative to control; conditions: concentration not given here
[17] = molecular target: Tyrosine-protein kinase Fyn (Homo sapiens, UniProt P06241); assay: Inhibition of human FYN in presence of ATP relative to control; conditions: concentration not given here
Tyrosine-protein kinase Fyn, sequence (P06241 2-537 limits assumed): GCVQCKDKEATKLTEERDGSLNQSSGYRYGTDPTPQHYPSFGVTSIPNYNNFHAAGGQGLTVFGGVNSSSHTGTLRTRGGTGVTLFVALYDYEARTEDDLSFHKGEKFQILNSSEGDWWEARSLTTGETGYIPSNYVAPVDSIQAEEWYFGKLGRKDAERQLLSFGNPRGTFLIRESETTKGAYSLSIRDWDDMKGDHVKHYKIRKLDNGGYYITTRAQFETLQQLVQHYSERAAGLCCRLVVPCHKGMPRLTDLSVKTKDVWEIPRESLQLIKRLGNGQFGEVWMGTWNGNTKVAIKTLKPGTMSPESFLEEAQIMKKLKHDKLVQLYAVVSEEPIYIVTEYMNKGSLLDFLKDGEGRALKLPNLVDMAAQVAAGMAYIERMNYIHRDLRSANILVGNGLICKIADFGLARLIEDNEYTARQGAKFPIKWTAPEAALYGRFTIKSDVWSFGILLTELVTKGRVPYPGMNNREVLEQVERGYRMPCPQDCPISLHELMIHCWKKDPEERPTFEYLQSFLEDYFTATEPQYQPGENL

[18] = molecular target: Serine/threonine-protein kinase N1 (Homo sapiens) (UniProt Q16512); assay: Inhibition of human PRK1 in presence of ATP relative to control; conditions: concentration not given here
Serine/threonine-protein kinase N1 (Homo sapiens), sequence (Q16512 2-942 limits assumed): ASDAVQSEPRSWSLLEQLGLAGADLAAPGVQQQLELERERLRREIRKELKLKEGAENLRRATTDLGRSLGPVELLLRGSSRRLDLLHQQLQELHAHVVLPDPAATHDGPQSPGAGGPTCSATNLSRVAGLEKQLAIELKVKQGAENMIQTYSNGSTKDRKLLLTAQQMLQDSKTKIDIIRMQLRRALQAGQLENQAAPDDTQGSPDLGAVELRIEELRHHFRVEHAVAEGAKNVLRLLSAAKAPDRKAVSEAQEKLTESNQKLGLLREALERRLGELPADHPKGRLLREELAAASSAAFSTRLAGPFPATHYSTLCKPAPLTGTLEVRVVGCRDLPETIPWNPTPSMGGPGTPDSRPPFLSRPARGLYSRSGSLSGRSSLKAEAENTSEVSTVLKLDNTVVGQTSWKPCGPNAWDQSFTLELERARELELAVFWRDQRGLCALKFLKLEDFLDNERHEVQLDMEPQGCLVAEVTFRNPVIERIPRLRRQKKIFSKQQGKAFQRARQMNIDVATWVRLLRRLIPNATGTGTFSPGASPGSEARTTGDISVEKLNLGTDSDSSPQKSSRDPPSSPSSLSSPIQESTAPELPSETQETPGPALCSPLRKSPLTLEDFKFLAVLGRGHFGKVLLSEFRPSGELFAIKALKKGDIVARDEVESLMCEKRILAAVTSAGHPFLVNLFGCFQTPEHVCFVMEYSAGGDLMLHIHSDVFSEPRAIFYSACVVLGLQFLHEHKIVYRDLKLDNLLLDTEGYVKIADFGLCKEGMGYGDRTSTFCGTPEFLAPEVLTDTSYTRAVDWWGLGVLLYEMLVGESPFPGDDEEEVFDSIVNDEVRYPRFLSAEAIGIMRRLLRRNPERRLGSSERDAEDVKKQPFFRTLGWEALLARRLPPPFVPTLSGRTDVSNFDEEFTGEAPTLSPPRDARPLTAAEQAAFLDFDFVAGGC

[19] = molecular target: T1, Protein kinase C gamma type (Homo sapiens, UniProt P05129); assay: Inhibition of human PKCgamma in presence of ATP relative to control; conditions: concentration not given here
[20] = molecular target: T1, Protein kinase C gamma type; assay: Inhibition of human PKCgamma assessed as inhibition constant in presence of ATP
[21] = molecular target: Proto-oncogene tyrosine-protein kinase Src (Homo sapiens, UniProt P12931); assay: Inhibition of human SRC in presence of ATP
Proto-oncogene tyrosine-protein kinase Src, sequence (P12931 2-536 limits assumed): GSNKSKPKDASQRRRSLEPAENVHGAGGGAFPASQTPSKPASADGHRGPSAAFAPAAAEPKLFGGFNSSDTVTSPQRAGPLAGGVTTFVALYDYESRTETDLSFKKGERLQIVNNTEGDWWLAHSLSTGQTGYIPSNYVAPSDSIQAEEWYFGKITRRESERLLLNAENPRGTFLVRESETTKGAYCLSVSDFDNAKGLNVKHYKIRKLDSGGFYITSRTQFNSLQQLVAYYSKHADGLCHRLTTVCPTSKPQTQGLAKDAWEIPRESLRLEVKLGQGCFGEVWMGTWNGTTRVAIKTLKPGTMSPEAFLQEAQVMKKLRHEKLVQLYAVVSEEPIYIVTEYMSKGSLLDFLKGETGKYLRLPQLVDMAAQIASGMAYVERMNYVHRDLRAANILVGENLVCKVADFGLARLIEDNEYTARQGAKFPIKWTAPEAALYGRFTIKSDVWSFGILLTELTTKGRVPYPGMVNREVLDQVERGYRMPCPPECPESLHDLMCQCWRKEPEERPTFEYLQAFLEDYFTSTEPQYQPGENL

[22] = molecular target: AMP-activated protein kinase (AMPK) alpha-1/beta-1/gamma-1 (Homo sapiens, UniProt P54619+Q13131+Q9Y478); assay: Inhibition of human AMPK alpha1/beta1/gamma1 in presence of ATP by cellular assay; assay type: protein-complex assay
AMP-activated protein kinase (AMPK) alpha-1/beta-1/gamma-1, sequence (P54619 whole entry): as the sequence (P54619 whole entry) above
AMP-activated protein kinase (AMPK) alpha-1/beta-1/gamma-1, sequence (Q9Y478 whole entry): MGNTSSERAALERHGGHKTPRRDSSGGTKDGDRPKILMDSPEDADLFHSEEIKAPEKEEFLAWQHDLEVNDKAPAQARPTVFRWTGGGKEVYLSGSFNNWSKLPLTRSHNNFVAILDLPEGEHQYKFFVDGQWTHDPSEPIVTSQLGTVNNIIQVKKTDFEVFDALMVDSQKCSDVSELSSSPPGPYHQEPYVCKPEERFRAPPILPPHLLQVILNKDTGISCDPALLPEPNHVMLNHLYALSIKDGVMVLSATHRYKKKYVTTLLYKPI
AMP-activated protein kinase (AMPK) alpha-1/beta-1/gamma-1, sequence (Q13131 whole entry): as the sequence (Q13131 whole entry partner) above

[23] = molecular target: Serine/threonine-protein kinase Chk2 (Homo sapiens, UniProt O96017); assay: Inhibition of human CHK2 in presence of ATP by cellular assay
Serine/threonine-protein kinase Chk2, sequence (O96017 whole entry): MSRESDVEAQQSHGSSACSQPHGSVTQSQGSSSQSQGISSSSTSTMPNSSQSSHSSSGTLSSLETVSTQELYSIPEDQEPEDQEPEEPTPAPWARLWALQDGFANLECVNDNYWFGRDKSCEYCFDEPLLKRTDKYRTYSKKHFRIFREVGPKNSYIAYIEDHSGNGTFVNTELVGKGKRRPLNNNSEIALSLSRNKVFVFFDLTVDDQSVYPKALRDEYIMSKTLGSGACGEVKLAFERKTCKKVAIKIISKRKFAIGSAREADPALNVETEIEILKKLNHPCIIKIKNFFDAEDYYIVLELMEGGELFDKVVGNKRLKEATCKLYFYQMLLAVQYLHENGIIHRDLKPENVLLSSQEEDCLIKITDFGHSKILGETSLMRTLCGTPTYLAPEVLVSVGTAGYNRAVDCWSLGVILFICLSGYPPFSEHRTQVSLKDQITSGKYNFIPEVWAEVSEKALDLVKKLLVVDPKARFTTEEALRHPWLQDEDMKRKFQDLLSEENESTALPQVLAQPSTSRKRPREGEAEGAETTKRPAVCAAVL

[24] = test system: HCT-116; assay: Downregulation of camptothecin-induced phospho-S810-GEF-H1 level in human HCT-116 cells at 1 uM preincubated with compound for 15 mins followed by camptothecin stimulation and measured after 20 hrs by Western blot analysis; assay type: functional, cell-based; conditions: time 20.25 hrs
[25] = test system: HCT-116; assay: Antitumor activity against human HCT-116 cells xenografted in nude mouse assessed as tumor growth inhibition at 7.5 mg/kg, po administered twice daily for 9 to 18 days relative to control; assay type: functional; conditions: time 9-18 day, read-out: TGI
[26] = test system: MDA-MB-231; assay: Antitumor activity against human MDA-MB-231 cells xenografted in nude mouse assessed as tumor growth inhibition at 20 mg/kg, po administered once daily for 9 to 18 days relative to control; assay type: functional; conditions: time 9-18 day, read-out: TGI
[27] = test system: HCT-116; assay: Antitumor activity against human HCT-116 cells xenografted in nude mouse assessed as inhibition of [3H]FLT uptake at 25 mg/kg, po administered once a day for 1 day and measured after 2 hrs post [3H]FLT administration by scintillation counter analysis relative to control; assay type: functional; conditions: HCT-116, 24 h
In short: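 HCT116 xenograft mice (tumors 300–350 mm3, n = 5 per group) received oral vehicle or compound, with harvests on days 2, 3 and 6. Isoflurane-anesthetized mice were given [3H]FLT (15 nCi/g, i.p.) 2 h before killing. Tumor and liver were weighed, solubilized and scintillation-counted. SUV = C/(ID/W), and uptake is reported as the tumor-to-liver SUV ratio.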

[28] = test system: HCT-116; assay: Antitumor activity against human HCT-116 cells xenografted in nude mouse assessed as reduction in MEK1 phosphorylation at S221 residue at 15 to 150 mg/kg/day administered via pump for 18 hrs by Reverse-Phase protein array analysis; assay type: functional, organism-based; conditions: dose 15-150 mg/kg/day
[29] = test system: HCT-116; assay: Antitumor activity against human HCT-116 cells xenografted in nude mouse assessed as reduction in Elk phosphorylation at S383 residue at 15 to 150 mg/kg/day administered via pump for 18 hrs by Reverse-Phase protein array analysis; assay type: functional, organism-based; conditions: dose 15-150 mg/kg/day

IC50 [1]: 1.4 nM | IC50 [2]: 2.1 nM | IC50 [3]: 3.2 nM | IC50 [4]: 4.1 nM | IC50 [5]: 5.5 nM | IC50 [6]: 6.4 nM | IC50 [7]: 32 nM | IC50 [10]: 540 nM | IC50 [11]: 1.6 nM | IC50 [13]: 44.6 nM | inhibition [14]: 101% | inhibition [15]: 101% | inhibition [16]: 98% | inhibition [17]: 95% | inhibition [18]: 86% | inhibition [19]: 92% | Ki [20]: 43 nM | IC50 [21]: 55 nM | IC50 [22]: 40 nM | IC50 [23]: 302 nM
Compound: Cc1nc(Nc2n[nH]c3c2CN(C(=O)N[C@H](CN(C)C)c2ccccc2)C3(C)C)c2sccc2n1 [PF-03758309]
IC50 [8]: 136 nM | IC50 [9]: 265 nM | IC50 [12]: 2.7 nM | Activity [24]: Active | inhibition in vivo at 7.5 mg/kg [25]: 64% | inhibition in vivo at 20 mg/kg [26]: 89% | inhibition in vivo at 25 mg/kg [27]: 33.8% | Activity [28]: Active | Activity [29]: Active
